We go through nine compounds from ChEMBL document CHEMBL5032492, “Aminoalkoxycarbonyloxymethyl Ether Prodrugs with a pH-Triggered Release Mechanism: A Case Study Improving the Solubility, Bioavailability, and Efficacy of Antimalarial 4(1H)-Quinolones with Single Dose Cures” (J Med Chem, 2021).

Data set [1] relates to Plasmodium falciparum. The data set is described as follows: Antimalarial activity against chloroquine and pyrimethamine resistant Plasmodium falciparum W2 infected in human erythrocytes assessed as reduction in parasite growth incubated for 48 hrs followed by addition of [3H]-hypoxanthine and measured after 24 hrs by Topcount liquid scintillation counting method. Format: functional, organism-based. The conditions noted are these: W2, Erythrocyte.

Data set [2] is described as follows: Aqueous solubility of compound at pH 7.4. Format: physicochemical. The conditions noted are these: buffer.
Data set [3] relates to Plasmodium falciparum. Nature of the data set: Antimalarial activity against chloroquine, pyrimethamine, mefloquine and atovaquone- resistant Plasmodium falciparum TM90-C2B infected in human erythrocytes assessed as reduction in parasite growth incubated for 48 hrs followed by addition of [3H]-hypoxanthine and measured after 24 hrs by Topcount liquid scintillation counting method. As to conditions: Erythrocyte. Format: functional, organism-based.

Data set [4] relates to Plasmodium berghei. The data set is described as follows: In vivo antimalarial activity against blood stage Plasmodium berghei transfected with GFP infected in BALB/c mouse assessed as supression of parasitemia at 10 mg/kg, po administered as single dose on 3 days post infection and measured on day 6 by Giemsa staining based flow cytometric analysis relative to control. Format: functional. As to conditions: time 3 day. The gist of the method: (§1)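 Female BALB/c mice, 4–6 weeks old, five per dose group, were infected intraperitoneally with 2 × 10^6 P. berghei-GFP-infected red cells. Each received one oral dose on day 3 PI in 0.5% aqueous HEC; doses ranged 0.01–10 mg/kg. Parasitemia was measured from tail blood by flow cytometry and Giemsa smears. Percent suppression on day 6 PI was calculated versus untreated infected controls, with Welch-corrected unpaired t test.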
Background: In flow cytometry, cells or beads pass a laser one at a time.

In data set [5] the test system is Plasmodium berghei. Nature of the data set: In vivo antimalarial activity against blood stage Plasmodium berghei transfected with GFP infected in BALB/c mouse assessed as supression of parasitemia at 1 mg/kg, po administered as single dose on 3 days post infection and measured on day 13 by Giemsa staining based flow cytometric analysis relative to control. The format is functional. The conditions noted are these: time 10 day. The gist of the method:
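Female BALB/c mice, five per group, were infected with P. berghei-GFP-infected erythrocytes intraperitoneally. Each received a single oral dose of 1 mg/kg in 0.5% aqueous HEC on day 3 PI. Tail-blood parasitemia was followed by flow cytometry and Giemsa smears at 3-day intervals through day 30. Suppression on day 13 PI was calculated relative to untreated infected controls.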

Data set [6] can be described thus: AUC (0 to 24 hrs) in BALB/c mouse at 10 mg/kg, po. The format is ADME, organism-based. Further details: time < 24 hr, route oral, dose 10 mg/kg. The conditions noted are these: in vivo. The gist of the method: (§2)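 Single oral dose in mice, formulated in 0.5% aqueous HEC; doses of 3, 10 or 50 mg/kg. The parent 4(1H)-quinolone was quantified in plasma over time after dosing, with a lower limit of quantification of 1 nM. PK parameters were derived from the plasma concentration profiles.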

Data set [7] concerns Plasmodium berghei. Nature of the data set: In vivo antimalarial activity against blood stage Plasmodium berghei transfected with GFP infected in BALB/c mouse assessed as supression of parasitemia at 0.1 mg/kg, po administered as single dose on 3 days post infection and measured on day 6 by Giemsa staining based flow cytometric analysis relative to control. Format: functional. As to conditions: time 3 day. The essentials:
as §1

Data set [8] can be described thus: AUC (0 to 24 hrs) in BALB/c mouse at 3 mg/kg, po. Further details: time < 24 hr, route oral, dose 3 mg/kg. The conditions noted are these: in vivo. The format is ADME, organism-based. The essentials:
as §2

Data set [9] can be described thus: Clearance in BALB/c mouse at 3 mg/kg, po. The conditions noted are these: in vivo. Format: ADME, organism-based. The gist of the method:
as §2

In data set [10] the test system is Plasmodium berghei. Nature of the data set: In vivo antimalarial activity against blood stage Plasmodium berghei transfected with GFP infected in BALB/c mouse assessed as supression of parasitemia at 0.01 mg/kg, po administered as single dose on 3 days post infection and measured on day 6 by Giemsa staining based flow cytometric analysis relative to control. Format: functional. The conditions noted are these: time 3 day. The essentials:
as §1

Data set [11] is described as follows: Solubility of the compound in 0.5% hydroxyethylcellulose.
Data set [12] has as its system Plasmodium berghei. The data set is described as follows: In vivo antimalarial activity against blood stage Plasmodium berghei transfected with GFP infected in BALB/c mouse assessed as supression of parasitemia at 0.03 mg/kg, po administered as single dose on 3 days post infection and measured on day 6 by Giemsa staining based flow cytometric analysis relative to control. The conditions noted are these: time 3 day. The format is functional. The essentials: as §1

Data set [13] has as its system Plasmodium berghei. The data set is described as follows: In vivo antimalarial activity against blood stage Plasmodium berghei transfected with GFP infected in BALB/c mouse assessed as supression of parasitemia at 3 mg/kg, po administered as single dose on 3 days post infection and measured on day 6 by Giemsa staining based flow cytometric analysis relative to control. The format is functional. As to conditions: time 3 day. The gist of the method: as §1

In data set [14] the test system is Plasmodium berghei. Nature of the data set: In vivo antimalarial activity against blood stage Plasmodium berghei transfected with GFP infected in BALB/c mouse assessed as supression of parasitemia at 0.3 mg/kg, po administered as single dose on 3 days post infection and measured on day 6 by Giemsa staining based flow cytometric analysis relative to control. Format: functional. As to conditions: time 3 day. The essentials:
as §1

Data set [15] is described as follows: Clearance in BALB/c mouse at 10 mg/kg, po. The format is ADME, organism-based. As to conditions: in vivo. The essentials: as §2
Data set [16] in a line: Toxicity in BALB/c mouse infected with blood stage Plasmodium berghei assessed as death at 1 mg/kg, po administered as single dose starting from day 3 post infection and measured on day 13. As to conditions: in vivo, 240 h, time 10 day. The format is organism-based. The essentials:
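Female BALB/c mice (4–6 weeks, about 18 g), five per group, infected intraperitoneally with P. berghei (GFP)-parasitized erythrocytes. Given one oral dose on day 3 PI in 0.5% aqueous HEC, freshly solubilized about 1 min before dosing. Tail-vein parasitemia read by flow cytometry and Giemsa smears every third day through day 30. Untreated animals served as controls.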

Data set [17] deals with Plasmodium berghei. Nature of the data set: In vivo antimalarial activity against blood stage Plasmodium berghei transfected with GFP infected in BALB/c mouse assessed as supression of parasitemia at 1 mg/kg, po administered as single dose on 3 days post infection and measured on day 6 by Giemsa staining based flow cytometric analysis relative to control. Format: functional. The conditions noted are these: time 3 day. The gist of the method:
as §1

The test system of data set [18] is Plasmodium berghei. The data set is described as follows: In vivo antimalarial activity against Plasmodium berghei at 20 mg/kg, po administered as single dose in presence of ferroquine. The format is functional, organism-based.
A short description of data set [19]: Aqueous solubility of compound at pH 2.4. The conditions noted are these: buffer.
The test system of data set [20] is Plasmodium berghei. Nature of the data set: In vivo antimalarial activity against blood stage Plasmodium berghei transfected with GFP infected in BALB/c mouse assessed as supression of parasitemia at 10 mg/kg, po administered once daily starting from day 3 to 5 post infection and measured at day 6 by Giemsa staining based flow cytometric analysis relative to control. Format: functional. The essentials:
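Female BALB/c mice, 4–6 weeks old, five per group, were infected intraperitoneally with 2 × 10^6 P. berghei-GFP-infected red cells. Oral doses of 10 or 50 mg/kg in 0.5% aqueous HEC were given once daily on days 3–5 PI; prodrugs were suspended about 1 min before dosing. Parasitemia was measured by flow cytometry and Giemsa smears. Day-6 percent suppression was calculated versus untreated controls, with Welch-corrected t test.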

Data set [21] has as its system Plasmodium berghei. The data set is described as follows: In vivo antimalarial activity against blood stage Plasmodium berghei transfected with GFP infected in BALB/c mouse assessed as supression of parasitemia at 10 mg/kg, po administered thrice daily started from 3 days post infection and measured on day 6 by Giemsa staining based flow cytometric analysis relative to control. The format is functional. The conditions noted are these: time 3 day.

Converted amounts (≈) assume the structure as drawn. The source made the active and inactive calls. No cut-off for these calls is given here.

For orientation: EC50 means the concentration needed to bring the measured effect to its halfway point. As a reminder, the solubility is the dissolved amount per volume that the medium holds. Broadly, the AUC is concentration integrated over time. The low end stands for low exposure, the high end for high exposure.

Turning to `CN1CCCOC1=O`, the 50% effective concentration (EC50) in the data set on Plasmodium falciparum [1] was more than 8320 nM.
With `CCN(CC)C(=O)Oc1c(-c2ccccc2C)c(C)nc2cc(OC)c(Cl)cc12`, the EC50 with Plasmodium falciparum [1] was more than 2290 nM; with Plasmodium falciparum [3] it was more than 3.55 µM. In addition, in data set [2], the solubility was less than 1 µM.
For `CNCCCOC(=O)OCOc1c(-c2ccc(Oc3ccc(OC(F)(F)F)cc3)cc2F)c(C)nc2cc(OC)c(Cl)cc12.Cl`, the Activity is more than 99% in the data set with Plasmodium berghei [4]; 90% in the data set with Plasmodium berghei [5]; less than 1% with Plasmodium berghei [7]; less than 1% in the data set on Plasmodium berghei [10]; less than 1% in the data set with Plasmodium berghei [12]; more than 99% with Plasmodium berghei [13]. Also, the Activity in the data set with Plasmodium berghei [14] was 57%; in data set [16], “Non-Toxic”; in the data set with Plasmodium berghei [17], 97%. Besides, the AUC in [6] is 10269 µmol·min/L; in [8] it was 4818 µmol·min/L. For the same compound, the results for the clearance in [9] and in data set [15] were 0.9 mL/min/kg and 1.4 mL/min/kg, respectively. The solubility in data set [11] was more than 5.5 mM.
As for `c1cc([C@H]2CC[C@]3(CC2)OOC2(O3)C3CC4CC(C3)CC2C4)ccc1OCCN1CCOCC1` (some centres undefined), the outcome in the data set on Plasmodium berghei [18] was Active.
With `NC(=O)N1c2ccccc2C=Cc2ccccc21` [CARBAMAZEPINE], the solubility was 100 µM (≈ 23.6 µg/mL) in [19] and 95 µM (≈ 22.4 µg/mL) in data set [2].
Turning to `CCN(CC)Cc1cc(Nc2ccnc3cc(Cl)ccc23)ccc1O` [AMODIAQUINE], the Activity in the data set on Plasmodium berghei [20] and with Plasmodium berghei [21] was more than 99% each time.
On to `O=C1C(O)=C([C@H]2CC[C@H](c3ccc(Cl)cc3)CC2)C(=O)c2ccccc21` [ATOVAQUONE], for which the EC50 with Plasmodium falciparum [3] was 18.2 µM.
Turning to `CCOC(=O)Oc1c(-c2ccccc2C)c(C)nc2cc(OC)c(Cl)cc12`, the EC50 in the data set on Plasmodium falciparum [1] was 170 nM; in the data set with Plasmodium falciparum [3] it was 0.126 µM. Also, in data set [2], the solubility is less than 1 µM.
For `CCCSc1ccc2nc(NC(=O)OC)[nH]c2c1` [ALBENDAZOLE], the figures for the solubility in data set [19] and in [2] were 100 µM (≈ 26.5 µg/mL) and 6.1 µM (≈ 1.62 µg/mL), respectively.
